Screening data (PubChem BioAssay)
A selection: hits, their analogues and other compounds. The true share with any hit is near 10%.
WT yeast gro inh – growth inhibition of WT yeast, mitochondrial fusion screen; mitochondrial fusion phenotypic screen, WT strain; inhibition, % at 10 µM; 2.1% of 190,000 active; in the data active = inhibition above about 58%; tested in S. cerevisiae
Diaph act CS – activates diaphorase or chemically reduces, flagging diaphorase assay artifacts; Diaphorase/resazurin coupled assay, resorufin fluorescence, 16 min; hits give high values; 1 = vehicle wells, 0 = NADH-free wells; activation factor at 20 µM; 0.005% of 190,000 active;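 active = diaphorase activity raised at least twofold by the compound at 20 µM; inactive = activation factor below 2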
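Assay system: Purified diaphorase enzyme from Clostridium kluyveri | Amount: Enzyme 0.07 U/mL final | Dosing: Compound 20 µM once, DMSO 1% | Timing: 16 min reaction at room temperature | Detection: Fluorescence, excitation 544 nm and emission 590 nm | Evaluation: Higher resorufin formation from activation or reduction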
PMI act hi M6P – increases human PMI activity with near-saturating mannose 6-phosphate. activation factor at 20 µM. coupled PMI enzyme assay, resazurin fluorescence, 20 min; hits give high values; 1 = untreated enzyme, 0 = substrate-free blank. AID 1216. 0.34% of 190,000 active. P34949;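 active = activation factor of 2 or more at 20 µM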
Target sequence (P34949 whole entry, looked up): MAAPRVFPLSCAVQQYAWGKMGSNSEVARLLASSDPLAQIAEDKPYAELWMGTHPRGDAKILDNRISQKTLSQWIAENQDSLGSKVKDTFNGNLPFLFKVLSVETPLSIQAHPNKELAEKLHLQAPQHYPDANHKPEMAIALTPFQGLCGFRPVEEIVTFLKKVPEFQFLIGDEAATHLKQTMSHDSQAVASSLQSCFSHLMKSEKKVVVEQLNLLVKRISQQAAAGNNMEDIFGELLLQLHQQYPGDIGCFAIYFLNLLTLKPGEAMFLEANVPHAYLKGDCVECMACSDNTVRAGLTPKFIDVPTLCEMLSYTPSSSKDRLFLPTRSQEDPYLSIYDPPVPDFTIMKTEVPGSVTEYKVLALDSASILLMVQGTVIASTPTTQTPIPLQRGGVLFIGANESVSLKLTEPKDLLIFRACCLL
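Material: human phosphomannose isomerase with PGI, G6PDH, diaphorase coupling enzymes / Reagent: Man-6-P substrate 1.0 mM / Dosing: single compound dose of 20 µM, 1% DMSO final / Incubation: enzyme reaction with compound 20 min at room temperature / Signal: resorufin fluorescence (Ex 544/Em 590 nm) from resazurin via diaphorase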
PMI activator – increases human mannose-6-phosphate isomerase activity | 0.005% of 190,000 active | purified human PMI, coupled resazurin fluorescence, 20 min; hits give high values; 1 = vehicle control, 0 substrate-free wells | P34949 | activation factor at 20 µM;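 active = activation factor of 2 or more at 20 µM, relative to plate controls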
Lmaj promast – reduces viability of Leishmania major promastigotes; resazurin fluorescence viability; inhibition, % at 10 µM; 9% of 200,000 active; AID 1063; in the data active = inhibition above about 50%;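 also: promastigotes grown with compound for 44 hours at 28 °C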
Numbers stand for hits; . = inactive; / = not tested or not shown.

SMILES	WT yeast gro inh	Diaph act CS	PMI act hi M6P	PMI activator	Lmaj promast
Cc1ccc(-c2nc(CSc3nc4ccccc4c(=O)n3CCO)cs2)cc1	60.3	.	.	.	61.6
CN1\C(=C/C=C/C=C/C=[N+](C)C)C(C)(C)c2ccccc21	92	.	.	.	98
COc1cc(OC)cc(-c2cc3nc(C)cc(N4CCN(C(=O)c5ccco5)CC4)n3n2)c1	.	.	.	.	.
CC(C)(C)C(=O)NC(=S)NNC(=O)c1sc2ccccc2c1Cl	75	.	.	.	.
COc1ccc(C(=O)c2sc3nc(C)cc(-c4cccs4)c3c2N)cc1	.	.	.	.	73
COCCNC(=O)CSc1nc2cc(OC)c(OC)cc2c(=O)n1Cc1ccc(OC)cc1	.	.	.	.	.
C=C(C)COc1ccc(-c2nc(N)ncc2-c2ccc(OC)cc2)c(O)c1	83.9	.	.	.	.
COc1ccc(-c2cnc(N)nc2-c2ccc(OC)cc2O)cc1	.	.	.	.	.
CN(C)S(=O)(=O)c1ccc(C(=O)Nc2nnc(-c3ccco3)o2)cc1	.	.	.	.	.
COCCCNC(=O)c1ccc2c(c1)OCO2	.	.	.	.	.
O=c1c2cc(NC(=S)NCCCN3CCC(Cc4ccccc4)CC3)ccc2nc2n1CCCCC2	.	.	.	.	99.5
COc1ccccc1NC(=O)Cn1c2ccccc2c2nc3n(c(=O)c21)CCS3	.	.	.	.	.
CC(=O)Nc1cc(OC(C)=O)c2nonc2c1OC(C)=O	/	.	.	.	101
COc1ccc(CCNc2nc(N3CCCCC3)nc(N3CCCCC3)n2)cc1OC	.	.	.	.	95
O=C(CN(C(=O)CSc1nnc(COc2ccccc2)o1)c1ccc(F)cc1)NC1CCCC1	.	.	.	.	.
COc1ccc(C(CNC(=O)COc2ccc(Br)cc2F)N2CCCC2)cc1 (stereo not drawn)	.	.	.	.	.
CCOC(=O)N1CCC(N2CCCC(C(=O)c3ccc4cc(OC)ccc4c3)C2)CC1 (stereo not drawn)	.	.	.	.	98
N#Cc1nc(-c2ccc(OCc3ccccc3)cc2)oc1NCCCn1ccnc1	.	.	.	.	52.3
Cc1nn(Cc2c(Cl)cccc2Cl)c(C)c1NC(=O)c1cn(-c2ccccc2)nc1-c1ccccc1	.	.	.	.	83
COc1ccc2nc3c(cc2c1)c(NC(=O)c1cccs1)nn3CC(C)C	.	.	.	.	83.7
O=C(NC(=S)NCCN1CCOCC1)c1ccccc1	.	.	.	.	.
O=C(/C(=C/c1ccc(Cl)cc1)c1nc2ccccc2[nH]1)c1ccccc1	.	.	.	.	100
COc1cc(C(=O)NCc2nnc(SCC(=O)Nc3nc4ccccc4s3)o2)cc(OC)c1OC	.	.	.	.	71
COc1ccc(OC)c(S(=O)(=O)Nc2cc(OC)c(Cl)cc2OC)c1	.	.	.	.	62
Cc1ccc(-c2cc(C(=O)N/N=C/c3c(C)nn(-c4ccccc4)c3C)n[nH]2)s1	.	.	.	.	58
SMILES	WT yeast gro inh	Diaph act CS	PMI act hi M6P	PMI activator	Lmaj promast
Cc1ncc([N+](=O)[O-])n1Cc1ccccc1	.	.	.	.	73
Cc1ccccc1CN(c1ccc(C(=O)N/N=C/c2ccc(OCC(N)=O)cc2)cc1)S(C)(=O)=O	.	.	.	.	.
COc1ccc(C)cc1S(=O)(=O)Nc1cccc(Cl)c1	.	.	.	.	99
Oc1ccc(CNc2ccccc2F)c2cccnc12	.	.	.	.	73
COc1cccc(NC(=O)c2ncn[nH]2)c1	.	.	.	.	.
COc1cccc(C(=O)OCCN2CCOCC2)c1	.	.	.	.	.
O=C(N/N=C/c1ccccc1O)c1cccc(C(F)(F)F)c1	.	.	.	.	98
CCOC(=O)N1CCC(NC(=O)CCC(=O)N2CCOc3ccc(Cl)cc32)CC1	.	.	.	.	.
COc1cc(NS(=O)(=O)c2ccc(OC)c(C)c2C)c(OC)cc1Cl	.	.	.	.	100
CCn1c(C)nc2cc(C(=O)NNC(=S)NC(=O)c3ccc(OC)cc3)ccc21	.	.	.	.	94
Cc1cccc(C)c1OCc1nc2ccccc2c(=O)n1/N=C/c1c[nH]c2ccccc12	.	.	.	.	96
O=S(=O)(c1ccc2oc3ccc(S(=O)(=O)N4CCCCC4)cc3c2c1)N1CCCCC1	.	.	.	.	.
CC1CC(C)(C)NC(=S)N1CCCC(=O)Nc1ccccc1F (stereo not drawn)	.	.	.	.	.
CN(c1ccc(C(=O)N2CCOCC2)cc1[N+](=O)[O-])C1CCCCC1	.	.	.	.	.
CCOC(=O)N1CCN(C(=O)c2noc(C(C)C)c2[N+](=O)[O-])CC1	.	.	.	.	.
Cc1ccc(CN2C3CCCC2CC(NC(=O)c2ccc(C)cc2)C3)cc1 (stereo not drawn)	.	.	.	.	80.8
COc1ccccc1/C=N/NC(=O)C(=O)Nc1ccccc1OC(F)(F)C(F)F	.	.	.	.	.
O=C(Nc1ccc(F)cc1)NC1(C(=O)NCc2ccco2)CCCCC1	.	.	.	.	82.4
O=C(Nc1ccc(Cl)cc1)Nc1ccc(N2CCCC2)c(S(=O)(=O)Nc2ccccc2Cl)c1	.	.	.	.	100
CCC(=O)c1ccc(OCC(O)CN2CCN(S(=O)(=O)N3CCCCC3)CC2)cc1 (stereo not drawn)	.	.	.	.	.
Cc1ccc(NC(=S)Nc2ccc(OC(F)F)c(Cl)c2)cc1Cl	73	.	.	.	.
CC(C)CNC(C(=O)Nc1ccc([N+](=O)[O-])cc1Br)c1ccccc1 (stereo not drawn)	.	.	.	.	79
CN(C)c1ccnc(N(Cc2ccccc2)Cc2ccccc2)c1C#N	80.5	.	.	.	97.6
O=C(Nc1nnc(-c2ccco2)o1)c1ccc(Cl)cc1	65	.	.	.	.
Cc1cc2c3c(c1)C1(C(=O)N3C(C)(C)CC2C)C(C#N)=C(N)OC2=C1C(=O)CC(C)(C)C2 (stereo not drawn)	.	.	.	.	.
Cc1cc(C)cc(NC(=O)CN2CCN(CCN=CC3=C(O)CC(c4ccc(Cl)cc4)CC3=O)CC2)c1 (stereo not drawn)	.	.	.	.	.
O=C(Cn1cnc2ccccc2c1=O)NCc1cccs1	.	.	.	.	.
N#CC(c1ccc(Cl)cc1)c1ccc(Cl)nn1 (stereo not drawn)	.	.	.	.	.
O=[N+]([O-])c1ccc(CSc2nnc(SCc3ccc(Cl)cc3)s2)cc1	.	.	.	.	.
Cc1ccc(-c2nc(CSc3nc4ccccc4c(=O)n3C)cs2)cc1	.	.	.	.	75.8
